Results from different studies.
Protocols differ between the studies behind these lines.

`CC(=O)c1ccccc1` has a logP of 1.51 (water; 1 h).
With `CC(=O)N1N=C(c2cccc(O)c2)CC1c1ccc(Cl)cc1` (stereo not shown) the logP was 2.98 (potentiometric).
With `CCc1nc(N)nc(N)c1-c1ccc(Cl)cc1` the logP was 3.14.
For `Nc1nc(-c2ccccc2)nc2[nH]nc(Nc3ccc(C(F)(F)F)cc3)c12`, the logP was 2.85.
The logP of `C=C[C@H]1C[N@]2CC[C@H]1C[C@@H]2C(O)c1ccnc2ccc(OC)cc12` (stereo partly shown) is reported as 3.17 (water).
With `N#Cc1[nH]nnc1-c1cc(Cl)cc(/C=C/c2cccc(C(F)(F)F)c2)c1` the logP was 5.4 (potentiometric).
With `C=CCN1CC[C@]23c4c5ccc(O)c4O[C@H]2[C@@H](OCCOCCOCCOCCOCCOCCOCCOC)CC[C@@]3(O)[C@H]1C5` the logP was 1.43.
The logP of `CC1=NN(CNc2ccc(C(=O)O)cc2)C(=O)C1=NNn1c(-c2ccccc2)nc2ccccc2c1=O` is reported as 4.15.
`Clc1cc2c(c3ncccc13)OCN(CCc1ccccc1)C2` gave a logP of 4.54.
The logP of `CNCc1cc(-c2ccccc2F)n(S(=O)(=O)c2cccnc2)c1` is reported as 2.74.
`CC1=NN(CNc2c(O)c(S(=O)(=O)O)cc3ccccc23)C(=O)C1=NNn1c(-c2ccccc2)nc2ccccc2c1=O` gave a logP of 5.01.
For `CS(=O)(=O)N1CCN(Cc2cc3nc(-c4cccc5[nH]ncc45)nc(N4CCOCC4)c3s2)CC1`, the logP was 3.22.
`O=C1NN=C(N=Cc2ccccc2)C1=NNn1c(-c2ccccc2)nc2ccccc2c1=O` has a logP of 3.39.
`N#Cc1[nH]nnc1-c1csc(-c2ccc(Cl)cc2)n1` has a logP of 4.5 (potentiometric).
With `O=C(c1cc(Cc2n[nH]c(=O)c3ccccc23)ccc1F)N1CCN(C(=O)C2CC2)CC1` the logP was 1.55.
`CC1=NN(CNc2ccc(Cl)cc2)C(=O)C1=NNn1c(-c2ccccc2)nc2ccccc2c1=O` gave a logP of 5.1.
